The values that follow come from ChEMBL document CHEMBL2429846, “Inhibition of monoamine oxidase by 3,4-dihydro-2(1H)-quinolinone derivatives” (Bioorg Med Chem Lett, 2013).

Data set [1] has as its target T1, Amine oxidase [flavin-containing] A (Homo sapiens, UniProt P21397).
T1 sequence (P21397 whole entry): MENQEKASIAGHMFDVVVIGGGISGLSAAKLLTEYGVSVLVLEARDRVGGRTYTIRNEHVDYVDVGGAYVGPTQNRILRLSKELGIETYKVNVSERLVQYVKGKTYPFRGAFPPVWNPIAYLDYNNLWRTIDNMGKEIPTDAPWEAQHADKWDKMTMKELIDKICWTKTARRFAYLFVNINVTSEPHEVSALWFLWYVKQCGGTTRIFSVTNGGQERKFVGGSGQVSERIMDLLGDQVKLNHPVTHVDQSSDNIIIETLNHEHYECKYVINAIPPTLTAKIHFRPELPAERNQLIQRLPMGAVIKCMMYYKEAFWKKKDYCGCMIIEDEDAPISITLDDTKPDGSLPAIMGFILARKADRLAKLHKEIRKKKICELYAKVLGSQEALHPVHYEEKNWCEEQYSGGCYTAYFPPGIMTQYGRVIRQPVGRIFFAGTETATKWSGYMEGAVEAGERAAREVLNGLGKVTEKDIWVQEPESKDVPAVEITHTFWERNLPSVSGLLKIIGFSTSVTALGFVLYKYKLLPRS
The experiment in a line: Inhibition of recombinant human MAO-A assessed as inhibition of kynuramine conversion to fluorescent metabolite 4-hydroxyquinoline after 20 mins by fluorescence spectrophotometry. Summed up: (§1)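 IC50 values were read from sigmoidal concentration–inhibition curves of enzyme activity plotted against log inhibitor concentration.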

The species named for another data set is Homo sapiens. The data set can be described thus: Selectivity index, ratio of IC50 for recombinant human MAO-A to IC50 for recombinant human MAO-B. Summed up: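 The index was calculated as IC50(MAO-A)/IC50(MAO-B), giving selectivity for the MAO-B isoform.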
In data set [2] the target is T2, Amine oxidase [flavin-containing] B (Homo sapiens, UniProt P27338).
T2 sequence (P27338 whole entry): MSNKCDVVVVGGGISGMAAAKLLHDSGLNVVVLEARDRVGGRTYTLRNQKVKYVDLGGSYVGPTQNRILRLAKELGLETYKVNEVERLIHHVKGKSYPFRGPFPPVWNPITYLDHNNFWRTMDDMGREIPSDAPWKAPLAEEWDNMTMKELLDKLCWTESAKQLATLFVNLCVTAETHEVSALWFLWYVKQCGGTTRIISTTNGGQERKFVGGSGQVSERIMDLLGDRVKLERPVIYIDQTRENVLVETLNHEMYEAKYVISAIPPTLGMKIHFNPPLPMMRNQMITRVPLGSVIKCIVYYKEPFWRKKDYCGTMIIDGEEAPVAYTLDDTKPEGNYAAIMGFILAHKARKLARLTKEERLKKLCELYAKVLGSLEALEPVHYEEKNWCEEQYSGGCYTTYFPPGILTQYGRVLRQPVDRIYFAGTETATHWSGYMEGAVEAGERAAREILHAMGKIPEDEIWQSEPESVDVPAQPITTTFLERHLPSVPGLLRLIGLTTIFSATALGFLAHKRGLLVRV
The experiment in a line: Inhibition of recombinant human MAO-B assessed as inhibition of kynuramine conversion to fluorescent metabolite 4-hydroxyquinoline after 20 mins by fluorescence spectrophotometry. Summed up:
as §1

Data set [3] concerns the target T2, Amine oxidase [flavin-containing] B. The experiment in a line: Reversible inhibition of recombinant human MAO-B using kynuramine as substrate assessed as residual activity at 100 times IC50 preincubated for 30 mins followed by 100 fold dilution measured after 20 mins by fluorescence spectrophotometry relative to control.
Data set [4] has the same target. The experiment in a line: Inhibition of recombinant human MAO-B assessed as inhibition of kynuramine conversion to fluorescent metabolite 4-hydroxyquinoline at 100 uM after 20 mins by fluorescence spectrophotometry.
The target of data set [5] is T1, Amine oxidase [flavin-containing] A. The data set can be described thus: Inhibition of recombinant human MAO-A assessed as inhibition of kynuramine conversion to fluorescent metabolite 4-hydroxyquinoline at 100 uM after 20 mins by fluorescence spectrophotometry.

Usually IC50 stands for the concentration at which inhibition is half-maximal.

As for `O=C1CCc2ccc(OCCCc3ccccc3)cc2N1`, the values for the IC50 in data set [1] and in data set [2] were 22.5 µM and 0.13 µM, respectively. Also, in the data set listed under Homo sapiens, the Ratio IC50 was found to be 173.
Regarding `O=C1CCc2ccc(OCc3cccc(Br)c3)cc2N1`, in data set [3], the Activity is recorded as 36%. The IC50 in data set [1] turned out to be 7.98 µM.
Turning to `O=C1CCc2cc(OCCc3ccccc3)ccc2N1`, the figures for the IC50 in data set [1] and in data set [2] were 22.5 µM and 2.33 µM, respectively. The Ratio IC50 in the data set listed under Homo sapiens amounted to 10.
`O=C1CCc2cc(OCCCc3ccccc3)ccc2N1`: the IC50 in data set [1] amounted to 19.7 µM; in data set [2] it was 0.284 µM. In addition, the Ratio IC50 in the data set listed under Homo sapiens was determined as 69.
The matching figures for `O=C1CCc2cc(OCc3cccc(Cl)c3)ccc2N1`: 50.6 µM, 0.62 µM and 82.
Turning to `O=C1CCc2cc(O)ccc2N1`, the results for the IC50 in data set [1] and in data set [2] were 161 µM and 201 µM, respectively. The Ratio IC50 in the data set filed under Homo sapiens was found to be 0.8.
`O=C1CCc2ccc(OCc3ccccc3)cc2N1`: the IC50 is 90.4 µM in data set [1] and 0.038 µM in data set [2]. Also, in the data set filed under Homo sapiens, the Ratio IC50 is 2380.
As for `O=C1CCc2cc(OCc3cccc(Br)c3)ccc2N1`, the IC50 in data set [1] is 12.4 µM; in data set [2], 0.086 µM. The Ratio IC50 in the data set listed under Homo sapiens stood at 144.
As to `O=C1CCc2ccc(OCCc3ccccc3)cc2N1`, the 50% inhibitory concentration (IC50) amounted to 53.7 µM in data set [1] and 0.191 µM in data set [2]. Moreover, the Ratio IC50 in the data set filed under Homo sapiens was found to be 281.
With `O=C1CCc2ccc(O)cc2N1`, the IC50 in data set [1] was 183 µM. In addition, the “inhibition (INH)” value in data set [4] is “Not Active”.
In the case of `O=C1CCc2ccc(OCc3cccc(Cl)c3)cc2N1`, the “inhibition (INH)” value in data set [5] was “Not Active”.
As to `O=C1CCc2cc(OCc3ccccc3)ccc2N1`, the IC50 in data set [1] was 25.3 µM; in data set [2] it was 4.01 µM. For the same compound, the Ratio IC50 in the data set listed under Homo sapiens came to 6.
